Data reported in ChEMBL document CHEMBL1154419, “Pharmacodynamic effects of telavancin against methicillin-resistant and methicillin-susceptible Staphylococcus aureus strains in the presence of human albumin or serum and in an in vitro kinetic model” (Antimicrob Agents Chemother, 2007).
≈ marks a conversion by molar mass, not a printed value. Calls of active or inactive are those of the source. The calls are words filed in the database; no cut-off is given here.

Experiments:
Staphylococcus aureus [1] = assay: Antibacterial activity against methicillin-susceptible Staphylococcus aureus ATCC 13709 assessed as change in bacterial burden at 5 mg/liter after 8 hrs; type: functional
Staphylococcus aureus [2] = assay: Antibacterial activity against methicillin-resistant Staphylococcus aureus ATCC 33591 assessed as change in bacterial burden at 2.5 mg/liter after 4 hrs; type: functional
Method in brief: (§1)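 In vitro kinetic model: spinner flask with 0.45-μm filter and prefilter, stirred, M-H broth at 37°C, starting inoculum approx. 5 × 10⁵ CFU/ml. Single initial drug dose of 1.0 to 40 mg/liter, with flow set to give a half-life of approx. 8 h. Viable counts at 0, 2, 4, 6, 8, 12 and 24 h. Duplicate runs per strain and concentration.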

Staphylococcus aureus [3] = assay: Antibacterial activity against methicillin-susceptible Staphylococcus aureus ATCC 13709 assessed as bacterial regrowth at 40 mg/liter Cmax; type: functional, organism-based
Staphylococcus aureus [4] = assay: Antibacterial activity against methicillin-resistant Staphylococcus aureus ATCC 33591 assessed as change in bacterial burden at 40 mg/liter after 4 hrs; type: functional; method in brief: as §1
Staphylococcus aureus [5] = assay: Antibacterial activity against methicillin-susceptible Staphylococcus aureus ATCC 13709 assessed as change in bacterial burden at 5 mg/liter after 24 hrs; type: functional
Staphylococcus aureus [6] = assay: Antibacterial activity against methicillin-susceptible Staphylococcus aureus ATCC 13709 assessed as bacterial killing at 0.5 to 50 times MIC after 24 hrs; type: functional
Method in brief: (§2)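 Static time-kill in M-H broth, in M-H broth with 40 g/liter fatty-acid-free purified human albumin, or in M-H broth with inactivated 50% human serum. Inoculum approx. 5 × 10⁵ CFU/ml, drug at 0.5, 1, 2.5, 5, 10, 25 and 50× MIC, 37°C. Samples at 0, 3, 6, 12 and 24 h plated on blood agar, counted after 24 h. Detection limit 5 × 10¹ CFU/ml. Run in duplicate.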

Staphylococcus aureus [7] = assay: Antibacterial activity against methicillin-susceptible Staphylococcus aureus ATCC 13709 assessed as change in bacterial burden at 1 mg/liter after 24 hrs; type: functional
[8] = Ratio of AUC in in vitro kinetic model containing Mueller-Hinton broth and methicillin-susceptible Staphylococcus aureus ATCC 13709 to MIC for methicillin-susceptible Staphylococcus aureus ATCC 13709 in bacterial killing stage; type: functional
[9] = Ratio of AUC in in vitro kinetic model containing Mueller-Hinton broth and methicillin-susceptible Staphylococcus aureus ATCC 13709 to MIC for methicillin-susceptible Staphylococcus aureus ATCC 13709 in bacterial regrowth stage; type: functional
Staphylococcus aureus [10] = assay: Antibacterial activity against methicillin-resistant Staphylococcus aureus ATCC 33591 assessed as bacterial killing at 50 times MIC after 24 hrs in presence of human albumin; type: functional, organism-based; method in brief: as §2
[11] = Cmax in human at 10 mg/kg once daily; type: ADME, organism-based; design: dose 10 mg/kg; conditions: in vivo
Staphylococcus aureus [12] = assay: Antibacterial activity against methicillin-susceptible Staphylococcus aureus ATCC 13709 assessed as bacterial killing at 10 times MIC after 6 hrs in PBS-nutrient depleted medium; type: functional, organism-based
Staphylococcus aureus [13] = assay: Antibacterial activity against methicillin-resistant Staphylococcus aureus ATCC 33591 assessed as change in bacterial burden at 10 mg/liter after 24 hrs; type: functional; method in brief: as §1
Staphylococcus aureus [14] = assay: Antibacterial activity against methicillin-resistant Staphylococcus aureus ATCC 33591 assessed as change in bacterial burden at 2.5 mg/liter after 6 hrs; type: functional; method in brief: as §1
Staphylococcus aureus [15] = assay: Antibacterial activity against methicillin-susceptible Staphylococcus aureus ATCC 13709 assessed as change in bacterial burden at 2.5 mg/liter after 4 hrs; type: functional
Staphylococcus aureus [16] = assay: Antibacterial activity against methicillin-resistant Staphylococcus aureus ATCC 33591 assessed as bacterial regrowth at 1 times MIC after 24 hrs in presence of human albumin; type: functional, organism-based; method in brief: as §2
Staphylococcus aureus [17] = assay: Antibacterial activity against methicillin-resistant Staphylococcus aureus ATCC 33591 after 18 to 24 hrs by macrodilution technique; type: functional
Method in brief: (§3)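 Broth macrodilution per CLSI, run in triplicate on separate occasions. Twofold serial drug dilutions in broth, inoculum approx. 5 × 10⁵ CFU/ml, 37°C for 18 to 24 h. MIC taken as the lowest concentration with no visible growth.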

Staphylococcus aureus [18] = assay: Antibacterial activity against methicillin-susceptible Staphylococcus aureus ATCC 13709 assessed as change in bacterial burden at 2.5 mg/liter after 6 hrs; type: functional
[19] = AUC (0 to 24 hrs) in human at 10 mg/kg once daily; type: ADME, organism-based; design: time < 24 hr, dose 10 mg/kg; conditions: plasma
Staphylococcus aureus [20] = assay: Antibacterial activity against methicillin-susceptible Staphylococcus aureus ATCC 13709 assessed as bacterial regrowth at 0.25 times MIC; type: functional, organism-based
Method in brief: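 Static time-kill in cation-supplemented M-H broth, inoculum ~5 × 10⁵ CFU/ml, 37°C; samples at 0, 3, 6, 12 and 24 h plated on blood agar for viable counts (detection limit 5 × 10¹ CFU/ml); duplicate runs.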

Staphylococcus aureus [21] = assay: Antibacterial activity against methicillin-susceptible Staphylococcus aureus ATCC 13709 assessed as bacterial killing at 50 times MIC after 24 hrs in presence of human albumin; type: functional, organism-based
Staphylococcus aureus [22] = assay: Antibacterial activity against methicillin-susceptible Staphylococcus aureus ATCC 13709 assessed as change in bacterial burden at 20 mg/liter after 12 hrs; type: functional
Staphylococcus aureus [23] = assay: Antibacterial activity against methicillin-susceptible Staphylococcus aureus ATCC 13709 assessed as change in bacterial burden at 20 mg/liter after 2 hrs; type: functional
Staphylococcus aureus [24] = assay: Antibacterial activity against methicillin-susceptible Staphylococcus aureus ATCC 13709 assessed as change in bacterial burden at 40 mg/liter after 8 hrs; type: functional
Staphylococcus aureus [25] = assay: Antibacterial activity against methicillin-susceptible Staphylococcus aureus ATCC 13709 assessed as change in bacterial burden at 10 mg/liter after 24 hrs; type: functional; method in brief: as §1
Staphylococcus aureus [26] = assay: Antibacterial activity against methicillin-resistant Staphylococcus aureus ATCC 33591 assessed as change in bacterial burden at 20 mg/liter after 2 hrs; type: functional; method in brief: as §1
Staphylococcus aureus [27] = assay: Antibacterial activity against methicillin-resistant Staphylococcus aureus ATCC 33591 assessed as bacterial regrowth at 0.5 times MIC after 24 hrs in presence of human albumin; type: functional, organism-based; method in brief: as §2
Staphylococcus aureus [28] = assay: Antibacterial activity against methicillin-susceptible Staphylococcus aureus ATCC 13709 after 18 to 24 hrs by macrodilution technique; type: functional; method in brief: as §3
Staphylococcus aureus [29] = assay: Antibacterial activity against methicillin-resistant Staphylococcus aureus ATCC 33591 assessed as change in bacterial burden at 2.5 mg/liter after 12 hrs; type: functional; method in brief: as §1
Staphylococcus aureus [30] = assay: Antibacterial activity against methicillin-resistant Staphylococcus aureus ATCC 33591 assessed as change in bacterial burden at 5 mg/liter after 6 hrs; type: functional; method in brief: as §1
Staphylococcus aureus [31] = assay: Antibacterial activity against methicillin-resistant Staphylococcus aureus COL infected New Zealand white rabbit endocarditis model assessed as reduction in mean aortic vegetation titer at 30 mg/kg, iv twice daily after 4 days; type: functional, Aorta
Staphylococcus aureus [32] = assay: Antibacterial activity against methicillin-susceptible Staphylococcus aureus ATCC 13709 assessed as change in bacterial burden at 20 mg/liter after 8 hrs; type: functional; method in brief: as §1
Staphylococcus aureus [33] = assay: Antibacterial activity against methicillin-susceptible Staphylococcus aureus ATCC 13709 assessed as change in bacterial burden at 10 mg/liter after 2 hrs; type: functional; method in brief: as §1
Staphylococcus aureus [34] = assay: Antibacterial activity against methicillin-susceptible Staphylococcus aureus ATCC 13709 assessed as change in bacterial burden at 2.5 mg/liter after 24 hrs; type: functional; method in brief: as §1
Staphylococcus aureus [35] = assay: Antibacterial activity against methicillin-susceptible Staphylococcus aureus ATCC 13709 assessed as change in bacterial burden at 5 mg/liter after 4 hrs; type: functional

CCCCCCCCCCNCCN[C@@]1(C)C[C@H](O[C@H]2[C@H](Oc3c4cc5cc3Oc3ccc(cc3Cl)[C@@H](O)[C@@H](NC(=O)[C@@H](CC(C)C)NC)C(=O)N[C@@H](CC(N)=O)C(=O)N[C@H]5C(=O)N[C@H]3C(=O)N[C@H](C(=O)N[C@H](C(=O)O)c5cc(O)c(CNCP(=O)(O)O)c(O)c5-c5cc3ccc5O)[C@H](O)c3ccc(c(Cl)c3)O4)O[C@H](CO)[C@@H](O)[C@@H]2O)O[C@@H](C)[C@H]1O [TELAVANCIN]
deltalog10CFU/ml (Staphylococcus aureus [1]): -4
deltalog10CFU/ml (Staphylococcus aureus [2]): -1.7
Activity (Staphylococcus aureus [3]): Active
deltalog10CFU/ml (Staphylococcus aureus [4]): -2.7
deltalog10CFU/ml (Staphylococcus aureus [5]): -4.7
LCK (Staphylococcus aureus [6]): >3
deltalog10CFU/ml (Staphylococcus aureus [7]): -0.5
RatioAUC/MIC [8]: 404
Activity [9]: inactive
Activity (Staphylococcus aureus [10]): Active
Cmax [11]: 5200 ng/mL
Activity (Staphylococcus aureus [12]): Active
deltalog10CFU/ml (Staphylococcus aureus [13]): -5.1
deltalog10CFU/ml (Staphylococcus aureus [14]): -2.7
deltalog10CFU/ml (Staphylococcus aureus [15]): -1.6
Activity (Staphylococcus aureus [16]): Active
MIC (Staphylococcus aureus [17]): 1 µg/mL (≈ 0.57 µM)
deltalog10CFU/ml (Staphylococcus aureus [18]): -2.6
AUC at 24 h [19]: 51000 ng·h/mL
Activity (Staphylococcus aureus [20]): Active
Activity (Staphylococcus aureus [21]): Active
deltalog10CFU/ml (Staphylococcus aureus [22]): -4.6
deltalog10CFU/ml (Staphylococcus aureus [23]): -1.3
deltalog10CFU/ml (Staphylococcus aureus [24]): -4.7
deltalog10CFU/ml (Staphylococcus aureus [25]): -4.5
deltalog10CFU/ml (Staphylococcus aureus [26]): -1
Activity (Staphylococcus aureus [27]): Active
MIC (Staphylococcus aureus [28]): 1 µg/mL (≈ 0.57 µM)
deltalog10CFU/ml (Staphylococcus aureus [29]): -4.2
deltalog10CFU/ml (Staphylococcus aureus [30]): -3.1
log10CFU/g (Staphylococcus aureus [31]): 4.7
deltalog10CFU/ml (Staphylococcus aureus [32]): -4.6
deltalog10CFU/ml (Staphylococcus aureus [33]): -1.2
deltalog10CFU/ml (Staphylococcus aureus [34]): -2.9
deltalog10CFU/ml (Staphylococcus aureus [35]): -2.3
